We go through twelve molecules from ChEMBL document CHEMBL3272318, “Antimalarials. 8. Synthesis of amino ethers as candidate antimalarials” (J Med Chem, 1976).

Molecules are shown by their SMILES. Activity calls are given as the source filed them. No cut-off for these calls is given here.

One data set deals with Plasmodium berghei. Description: Antimalarial activity against blood schizont stage of Plasmodium berghei infected in mouse at 640 mg/kg. Type of data set: functional, organism-based. Set-up: dose 640 mg/kg.
For another data set, the species on record is Mus musculus. The data set can be described thus: Toxicity in mouse infected with blood schizont stage of Plasmodium berghei. The format is organism-based. Particulars: in vivo.
For a further data set, the system named is Plasmodium gallinaceum. Description: Antimalarial activity against sporozoite stage of Plasmodium gallinaceum infected in chick at 480 mg/kg. The format is functional, organism-based. Further details: dose 480 mg/kg. The essentials:
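Prophylactic screen run at the Rane Laboratory (University of Miami) in chicks infected with Plasmodium gallinaceum. Compounds were tested at doses up to 480 mg/kg.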

As for `COC(CC1CCNCC1)c1ccc(Cl)cc1.Cl` (stereo unspecified), the outcome in the data set on Plasmodium berghei and with Plasmodium gallinaceum was inactive. In the data set filed under Mus musculus, the Activity entry is “Toxic”.
Regarding `CCOC(C)(Cc1ccc(Cl)cc1)C1CCNCC1.Cl` (stereo unspecified), the result in the data set on Plasmodium berghei and in the data set on Plasmodium gallinaceum was inactive. Besides, the Activity entry in the data set listed under Mus musculus is recorded as “Toxic”.
For the molecule `CCC(CC1CCCNC1)(OC)c1ccc(Cl)cc1` (stereo unspecified), the outcome in the data set with Plasmodium berghei and in the data set on Plasmodium gallinaceum was inactive. Besides, the Activity entry in the data set filed under Mus musculus is reported as “Toxic”.
`COC(c1ccc(Cl)cc1)C(C)C1CCNCC1.Cl` (stereo unspecified): the result with Plasmodium berghei and in the data set with Plasmodium gallinaceum was inactive. For the same molecule, in the data set filed under Mus musculus, the Activity entry was “Toxic”.
In the case of `CC(C)(Br)C(=O)c1ccc(Cl)cc1`, the outcome in the data set on Plasmodium berghei and in the data set with Plasmodium gallinaceum was inactive. Besides, in the data set listed under Mus musculus, the Activity entry was “Toxic”.
`CCC(Cc1ccc(Cl)cc1)(OC)C1CCCNC1.O=C(O)CCC(=O)O` (stereo unspecified): the result with Plasmodium berghei and with Plasmodium gallinaceum was inactive. Further, the Activity entry in the data set listed under Mus musculus is “Toxic”.
For `CC1(C2CCN(C(=O)O)CC2)OC1c1ccc(Cl)cc1` (stereo unspecified), the outcome in the data set with Plasmodium berghei and in the data set on Plasmodium gallinaceum was inactive. In addition, the Activity entry in the data set filed under Mus musculus is “Toxic”.
On to `CCC(CC1CCNCC1)(OC)c1ccc(Cl)cc1` (stereo unspecified), for which the result with Plasmodium berghei and in the data set with Plasmodium gallinaceum was inactive. For the same molecule, in the data set filed under Mus musculus, the Activity result is “Toxic”.
On to `CC(C)(Br)C(=O)c1ccc(-c2ccc(Cl)cc2)cc1`, for which the outcome with Plasmodium berghei and in the data set on Plasmodium gallinaceum was inactive. Further, the Activity result in the data set filed under Mus musculus is on record as “Toxic”.
Consider `CN1CCC(C2(C)OC2c2ccc(Cl)cc2)CC1.Cc1ccc(S(=O)(=O)O)cc1` (stereo unspecified), for which the outcome in the data set on Plasmodium berghei and with Plasmodium gallinaceum was inactive. Moreover, the Activity entry in the data set filed under Mus musculus is “Toxic”.
Take `CCOC(c1ccc(Cl)cc1)C(C)C1CCNCC1.O=C(O)CCC(=O)O` (stereo unspecified): the outcome in the data set on Plasmodium berghei and with Plasmodium gallinaceum was inactive. Further, the Activity entry in the data set filed under Mus musculus is given as “Toxic”.
Take `CCOC(C)(CC1CCNCC1)c1ccc(Cl)cc1` (stereo unspecified): the result with Plasmodium berghei and with Plasmodium gallinaceum was inactive. Also, the Activity entry in the data set filed under Mus musculus is reported as “Toxic”.
